System: HEK293
Experiment: Cytotoxicity against human HEK293 cells expressing human SERT assessed as decrease in cell viability after 48 hrs neutral red dye assay
Type: functional, cell-based
Details: HEK293, 48 h
In short: (§1)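 5x10^4 cells/well grown to sub-confluence (24-36 h), then exposed to compound 48 h. Neutral red dye 3+1 h, solubilised in 50% ethanol/1% acetic acid, absorbance 540 nm (690 nm background). Viability as percent of vehicle-treated cells; pEC50 by non-linear sigmoidal regression over 4 concentrations, triplicate on two independent days. Controls 30 mM sodium azide, 2% Triton-X. HEK293-hSERT cells kept in Geneticin, used up to 30 passages.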

Point of comparison: `NC(Cc1ccc2c(c1)OCO2)Cc1ccc2c(c1)OCO2`, EC50 31.6 µM. Against it:
- O=C(Cc1ccc2c(c1)OCO2)Cc1ccc2c(c1)OCO2 — 160-fold higher, 5010 µM
- CCNC(Cc1ccc(SC)cc1)Cc1ccc(SC)cc1 — within 1.5-fold, 25.1 µM
- CC(N)Cc1ccc2c(c1)OCO2 (configuration not stated) [TENAMFETAMINE] — 20-fold higher, 631 µM
- COc1ccc(CC(Cc2ccc(OC)cc2)NC=O)cc1 — 130-fold higher, 3980 µM
- COc1ccc(CC(N)Cc2ccc(OC)cc2)cc1 — within 1.5-fold, 25.1 µM

Target: T1, Sodium-dependent serotonin transporter (Homo sapiens, UniProt P31645)
Details: HEK293, at 1 µM
Target sequence in this assay (P31645 whole entry, looked up): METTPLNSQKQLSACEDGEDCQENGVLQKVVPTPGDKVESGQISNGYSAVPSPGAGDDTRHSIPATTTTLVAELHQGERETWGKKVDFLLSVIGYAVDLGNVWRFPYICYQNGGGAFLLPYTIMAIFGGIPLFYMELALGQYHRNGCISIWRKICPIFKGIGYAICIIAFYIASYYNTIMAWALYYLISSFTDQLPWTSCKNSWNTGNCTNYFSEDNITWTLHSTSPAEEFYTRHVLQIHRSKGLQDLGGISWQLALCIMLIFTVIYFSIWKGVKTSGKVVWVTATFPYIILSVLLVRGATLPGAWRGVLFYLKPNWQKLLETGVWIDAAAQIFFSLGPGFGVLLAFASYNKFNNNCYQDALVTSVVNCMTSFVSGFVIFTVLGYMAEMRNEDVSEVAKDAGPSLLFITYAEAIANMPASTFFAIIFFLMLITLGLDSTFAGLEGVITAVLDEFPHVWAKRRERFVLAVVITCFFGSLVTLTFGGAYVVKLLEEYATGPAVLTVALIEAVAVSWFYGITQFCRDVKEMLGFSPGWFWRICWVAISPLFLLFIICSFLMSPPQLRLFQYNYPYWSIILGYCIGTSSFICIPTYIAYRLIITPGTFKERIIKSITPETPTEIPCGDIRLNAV

Point of comparison: `CCNC(Cc1ccc(SC)cc1)Cc1ccc(SC)cc1`, inhibition 31%. Against it:
- NC(Cc1ccc2c(c1)OCO2)Cc1ccc2c(c1)OCO2 — higher, 44%
- COc1ccc(CC(Cc2ccc(OC)cc2)NC=O)cc1 — lower, 8%
- COc1ccc(CC(N)Cc2ccc(OC)cc2)cc1 — lower, 11%

Target: T1, Sodium-dependent serotonin transporter
Details: HEK293, at 100 µM
Target sequence in this assay (P31645 whole entry, looked up): as above

Point of comparison: `NC(Cc1ccc2c(c1)OCO2)Cc1ccc2c(c1)OCO2`, inhibition 77%. Against it:
- CCNC(Cc1ccc(SC)cc1)Cc1ccc(SC)cc1 — higher, 92%
- COc1ccc(CC(Cc2ccc(OC)cc2)NC=O)cc1 — lower, 18%
- COc1ccc(CC(N)Cc2ccc(OC)cc2)cc1 — lower, 65%

System: SH-SY5Y
Experiment: Cytotoxicity against human SH-SY5Y cells expressing human SERT assessed as decrease in cell viability after 48 hrs neutral red dye assay
Type: functional, cell-based
Details: not given

Point of comparison: `COc1ccc(CC(N)Cc2ccc(OC)cc2)cc1`, EC50 20 µM. Against it:
- O=C(Cc1ccc2c(c1)OCO2)Cc1ccc2c(c1)OCO2 — higher, > 10000 µM
- NC(Cc1ccc2c(c1)OCO2)Cc1ccc2c(c1)OCO2 — 1.6-fold higher, 31.6 µM
- CCNC(Cc1ccc(SC)cc1)Cc1ccc(SC)cc1 — within 1.5-fold, 15.8 µM
- CC(N)Cc1ccc2c(c1)OCO2 (configuration not stated) [TENAMFETAMINE] — higher, > 10000 µM
- COc1ccc(CC(Cc2ccc(OC)cc2)NC=O)cc1 — higher, > 10000 µM

System: SH-SY5Y
Experiment: Antiproliferative activity against human SH-SY5Y cells after 24 hrs Alamar blue assay
Type: functional, cell-based
Details: not given
In short: (§2)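 Alamar Blue viability: 1-5x10^4 cells/well treated 24 h, then Alamar Blue (pre-warmed) 4-6 h at 37 °C in the dark. Fluorescence read at 590 nm (excitation 544 nm), background of medium plus dye subtracted, untreated cells = 100% viability. Miconazole 10 µM as cell-death control. Range 1 µM-1 mM, triplicate on two independent days. pEC50 from non-linear sigmoidal regression.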

Point of comparison: `COc1ccc(CC(Cc2ccc(OC)cc2)NC=O)cc1`, EC50 316 µM. Against it:
- O=C(Cc1ccc2c(c1)OCO2)Cc1ccc2c(c1)OCO2 — within 1.5-fold, 251 µM
- NC(Cc1ccc2c(c1)OCO2)Cc1ccc2c(c1)OCO2 — 10-fold lower, 31.6 µM
- COc1ccc(CC(N)Cc2ccc(OC)cc2)cc1 — 16-fold lower, 20 µM

System: not listed separately
Experiment: Antiproliferative activity against human chemosensitive MUTU-I cells after 24 hrs Alamar blue assay
Type: functional, cell-based
Details: not given
In short: as §2

Point of comparison: `O=C(Cc1ccc2c(c1)OCO2)Cc1ccc2c(c1)OCO2`, EC50 100 µM. Against it:
- NC(Cc1ccc2c(c1)OCO2)Cc1ccc2c(c1)OCO2 — 2-fold lower, 50.1 µM
- COc1ccc(CC(Cc2ccc(OC)cc2)NC=O)cc1 — 2-fold higher, 200 µM
- COc1ccc(CC(N)Cc2ccc(OC)cc2)cc1 — 7.9-fold higher, 794 µM

Target: T1, Sodium-dependent serotonin transporter
Experiment: Inhibition of [3H]-serotonin reuptake at human SERT expressed in HEK293 cells after 15 to 20 mins by fluorescence neurotransmitter transporter assay
Type: cell-based
Details: not given
Target sequence in this assay (P31645 whole entry): as the sequence (P31645 whole entry, looked up) above

Point of comparison: `NC(Cc1ccc2c(c1)OCO2)Cc1ccc2c(c1)OCO2`, IC50 1.6 µM. Against it:
- CCNC(Cc1ccc(SC)cc1)Cc1ccc(SC)cc1 — within 1.5-fold, 2.2 µM
- CC(N)Cc1ccc2c(c1)OCO2 (configuration not stated) [TENAMFETAMINE] — 1.8-fold lower, 0.9 µM

System: DG-75
Experiment: Cytotoxicity against human chemoresistant DG75 cells expressing SERT assessed as decrease in cell viability 10 or 50 uM after 72 hrs Alamar blue assay
Type: functional, cell-based
Details: DG-75, 72 h
In short: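 1-5x10^4 cells/200 µl given 10 or 50 µM for 24 h (MUTU-I, MDA-MB231, PBMC) or […]. Alamar Blue at 37 °C in the dark 4-6 h, then fluorescence read with 544/590 nm. Media-only background subtracted; untreated cells set as 100% viability. Mean of six points (triplicate, two independent days). PBMCs from a healthy donor, isolated by ficoll density separation.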

Point of comparison: `COc1ccc(CC(N)Cc2ccc(OC)cc2)cc1`, EC50 20 µM. Against it:
- O=C(Cc1ccc2c(c1)OCO2)Cc1ccc2c(c1)OCO2 — 160-fold higher, 3160 µM
- NC(Cc1ccc2c(c1)OCO2)Cc1ccc2c(c1)OCO2 — within 1.5-fold, 15.8 µM
- CCNC(Cc1ccc(SC)cc1)Cc1ccc(SC)cc1 — 1.6-fold lower, 12.6 µM
- CC(N)Cc1ccc2c(c1)OCO2 (configuration not stated) [TENAMFETAMINE] — 100-fold higher, 2000 µM
- COc1ccc(CC(Cc2ccc(OC)cc2)NC=O)cc1 — 79-fold higher, 1580 µM

System: DG-75
Experiment: Antiproliferative activity against human DG75 cells after 24 hrs Alamar blue assay
Type: functional, cell-based
Details: DG-75, 24 h
In short: as §2

Point of comparison: `COc1ccc(CC(Cc2ccc(OC)cc2)NC=O)cc1`, EC50 200 µM. Against it:
- O=C(Cc1ccc2c(c1)OCO2)Cc1ccc2c(c1)OCO2 — within 1.5-fold, 158 µM
- NC(Cc1ccc2c(c1)OCO2)Cc1ccc2c(c1)OCO2 — within 1.5-fold, 251 µM
- COc1ccc(CC(N)Cc2ccc(OC)cc2)cc1 — 2-fold higher, 398 µM

System: HEK293
Experiment: Cytotoxicity against human HEK293 cells assessed as decrease in cell viability after 48 hrs neutral red dye assay
Type: functional, cell-based
Details: HEK293, 48 h
In short: as §1

Point of comparison: `COc1ccc(CC(N)Cc2ccc(OC)cc2)cc1`, EC50 31.6 µM. Against it:
- O=C(Cc1ccc2c(c1)OCO2)Cc1ccc2c(c1)OCO2 — 40-fold higher, 1260 µM
- NC(Cc1ccc2c(c1)OCO2)Cc1ccc2c(c1)OCO2 — within 1.5-fold, 25.1 µM
- CCNC(Cc1ccc(SC)cc1)Cc1ccc(SC)cc1 — 40-fold higher, 1260 µM
- CC(N)Cc1ccc2c(c1)OCO2 (configuration not stated) [TENAMFETAMINE] — 10-fold higher, 316 µM
- COc1ccc(CC(Cc2ccc(OC)cc2)NC=O)cc1 — the same, 31.6 µM

Reference: ChEMBL document CHEMBL1671778, “Synthesis and serotonin transporter activity of 1,3-bis(aryl)-2-nitro-1-propenes as a new class of anticancer agents” (Bioorg Med Chem, 2011)
